Reference: ChEMBL document CHEMBL3286203, “Reactive oxygen species (ROS) inducible DNA cross-linking agents and their effect on cancer cells and normal lymphocytes” (J Med Chem, 2014)

Legend:
[1] = Drug level in deuterated phosphate buffer treated with 40 mM N,N-Bis(2-chloroethyl)-4-(4,4,5,5-tetramethyl-1,3,2-dioxaborolan-2-yl)aniline after 24 hrs by 1H-NMR analysis; format: physicochemical
Method in brief: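 1H NMR of the boronate mustard (40 mM) held 24 h in deuterated potassium phosphate buffer (4.0 mM) with no H2O2. Solvent was 1.0 M deuterated potassium phosphate buffer/DMSO-d6/D2O = 2:450:48.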

[2] = Induction of [32P]-labeled 49-mer oligonucleotide duplex DNA 12 with GNC sequence at terminus (unknown origin) interstrand cross-linking at 1 mM after 16 hrs by PAGE
Method in brief: (§1)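 32P-labelled 12a (1.0 μM) annealed with 1.5 equiv of 12b in 10 mM potassium phosphate pH 7 / 100 mM NaCl (65 °C for 3 min, then slow cooling). Duplex incubated with compound (final 1 μM–5 mM), with or without H2O2, in NaCl and potassium phosphate pH 8 at room temperature for 16 h. Quenched in formamide; 20% denaturing PAGE.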

[3] = Ratio of induction of [32P]-labeled 49-mer oligonucleotide duplex DNA 12 with GNC sequence at terminus (unknown origin) interstrand cross-linking in presence of H2O2 to induction of [32P]-labeled 49-mer oligonucleotide duplex DNA 12 with GNC sequence at terminus (unknown origin) in absence of H2O2; method in brief: as §1
[4] = Induction of [32P]-labeled 49-mer oligonucleotide duplex DNA 12 with GNC sequence at terminus (unknown origin) interstrand cross-linking at 50 uM after 16 hrs by PAGE in presence of H2O2; method in brief: as §1

Structure (SMILES)	Drug metabolism [1]	Activity [2] [%]	Ratio [3]	Activity [4] [%]
CC(C)(O)C(C)(C)O	metabolite_detected	–	–	–
CC1(C)OB(c2ccc(N(CCOS(C)(=O)=O)CCOS(C)(=O)=O)cc2)OC1(C)C	–	22	3	3
